This note sets out measurements from ChEMBL document CHEMBL1142533, “Structure-based virtual screening and biological evaluation of Mycobacterium tuberculosis adenosine 5'-phosphosulfate reductase inhibitors” (J Med Chem, 2008).

Experiment [1] in a line: Binding affinity to Mycobacterium tuberculosis APS reductase. In outline: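 Timed aliquots quenched in 2% charcoal/20 mM Na2SO3, radiolabeled sulfite in supernatant counted. kobs from single-exponential fit; Ki (=Kd) from kobs dependence on inhibitor concentration.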
Experiment [2] has as its system Mycobacterium tuberculosis. Kind of experiment: Inhibition of Mycobacterium tuberculosis APS reductase assessed as [35S]sulphite release at 100 uM.
Experiment [3] concerns the target T1, Receptor-type tyrosine-protein phosphatase C (Homo sapiens) (UniProt P08575).
T1 sequence (whole entry): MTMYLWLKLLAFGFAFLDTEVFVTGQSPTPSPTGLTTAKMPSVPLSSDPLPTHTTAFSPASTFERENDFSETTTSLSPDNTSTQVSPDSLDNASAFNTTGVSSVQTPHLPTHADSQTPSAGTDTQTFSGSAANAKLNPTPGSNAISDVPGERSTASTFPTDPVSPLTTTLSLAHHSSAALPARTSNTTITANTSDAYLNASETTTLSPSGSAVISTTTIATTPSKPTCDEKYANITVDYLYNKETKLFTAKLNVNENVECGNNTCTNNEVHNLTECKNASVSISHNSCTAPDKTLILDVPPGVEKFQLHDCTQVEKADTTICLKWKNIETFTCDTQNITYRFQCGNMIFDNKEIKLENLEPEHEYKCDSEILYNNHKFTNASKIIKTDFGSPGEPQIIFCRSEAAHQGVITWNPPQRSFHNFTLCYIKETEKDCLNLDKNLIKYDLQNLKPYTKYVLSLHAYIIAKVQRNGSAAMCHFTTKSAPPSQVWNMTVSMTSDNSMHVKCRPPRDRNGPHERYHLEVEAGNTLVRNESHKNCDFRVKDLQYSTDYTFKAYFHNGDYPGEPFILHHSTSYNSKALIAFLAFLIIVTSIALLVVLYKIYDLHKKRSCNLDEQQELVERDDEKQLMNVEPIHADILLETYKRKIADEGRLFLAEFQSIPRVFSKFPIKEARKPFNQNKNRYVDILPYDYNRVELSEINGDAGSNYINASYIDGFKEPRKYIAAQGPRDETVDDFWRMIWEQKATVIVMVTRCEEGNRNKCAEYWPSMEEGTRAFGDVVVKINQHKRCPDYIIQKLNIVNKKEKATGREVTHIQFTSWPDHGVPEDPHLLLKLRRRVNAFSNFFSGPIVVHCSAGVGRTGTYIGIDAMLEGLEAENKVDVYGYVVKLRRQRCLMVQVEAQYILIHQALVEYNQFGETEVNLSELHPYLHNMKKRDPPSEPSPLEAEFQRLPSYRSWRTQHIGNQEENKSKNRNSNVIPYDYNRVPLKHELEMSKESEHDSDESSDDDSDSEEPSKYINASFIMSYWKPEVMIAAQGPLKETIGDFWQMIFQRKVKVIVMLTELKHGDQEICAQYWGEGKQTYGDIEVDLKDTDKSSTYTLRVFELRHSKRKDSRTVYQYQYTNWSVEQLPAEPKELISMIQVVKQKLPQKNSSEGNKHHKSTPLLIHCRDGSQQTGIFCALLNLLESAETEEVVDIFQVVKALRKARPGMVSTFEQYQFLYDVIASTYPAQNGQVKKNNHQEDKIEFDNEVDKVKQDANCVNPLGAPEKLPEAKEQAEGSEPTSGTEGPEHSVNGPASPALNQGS

A value given as a limit tells only on which side of the number the result lay.

`O=[N+]([O-])c1ccc(Sc2cccc[n+]2[O-])c2nonc12`: the affinity in experiment [1], expressed as Kd, was 19.5 µM.

With `Nc1nc(Sc2ccc([N+](=O)[O-])c3nonc23)c2nc[nH]c2n1`, the Kd in experiment [1] amounted to 15.2 µM. In addition, the inhibition in experiment [2] is greater than 90%.

Take `CC(=O)[C@H]1CC[C@H]2C34C=C[C@]5(C[C@@H](O)CC[C@]5(C)C3=CC[C@]12C)[C@H](C(=O)O)[C@@H]4C(=O)O`: binding in experiment [1] was characterised by a dissociation constant (Kd) of 127 µM.

As for `CC(=O)Nc1cc2c(cc1[N+](=O)[O-])-c1ccccc1C2=O`, the Kd in experiment [1] was 31.8 µM.

For the molecule `O=C1C(=O)c2cc([N+](=O)[O-])ccc2-c2ccccc21`, the Kd in experiment [1] was 6.81 µM. Further, the Kinact in experiment [3] worked out at 4300 M⁻¹ s⁻¹.

The molecule `O=C(O)C[S+]([O-])c1ccc2c3c(cccc13)C(=O)c1ccccc1-2` (centres undefined) gave a Kd in experiment [1] of 180 µM.

Consider `O=C1c2ccccc2-c2cc([N+](=O)[O-])c([N+](=O)[O-])cc21`, for which, in experiment [1], the Kd was determined as 37.1 µM. In addition, the inhibition in experiment [2] is greater than 50%.

`O=C1c2cc(F)ccc2-c2cc(F)c([N+](=O)[O-])cc21`: the Kd in experiment [1] came out at 44.6 µM.

Molecule `O=C(O)CCc1nnc2c3ccccc3c3ccccc3c2n1` had a Kd in experiment [1] of 46.9 µM. Moreover, the inhibition in experiment [2] is greater than 50%.

As for `O=C1c2ccccc2-c2c1cc([N+](=O)[O-])cc2[N+](=O)[O-]`, the Kd in experiment [1] came out at 48.1 µM.

Usually Kd stands for the concentration at which binding is half-saturated. Read a low Kd as tighter binding. For orientation: inhibition means the relative decrease from the control value, in per cent.
